Bioassay records (PubChem BioAssay)
Only some compounds are listed: those with a hit (about 4.6% of all), similar ones and a draw of the others.
OX1R antag-1: blocks the human orexin 1 receptor. 330,000 tested, 0.43% active. inhibition, % at 5 µM. CHO/OX1R cells, Fluo-8 calcium fluorescence, orexin A. O43613;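 active means inhibition above its plate's threshold, mean inhibition of all tested compounds on the plate plus 3 SD, cut at about 37% in these data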
CHO parental Ca: signal in parental CHO cells, OX1R antagonist counter-screen; parental CHO-K1, ATP-induced calcium, Fluo-8 fluorescence; inhibition, % at 5.6 µM; 330,000 tested, 0.63% active; AID 463079;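 active means inhibition above that plate's mean sample inhibition plus 3 SD, cut at about 26% in these data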
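Material: Parental CHO cells | Reagent: ATP | Compound dosing: Single nominal dose of 5.6 µM per compound | Detection: Intracellular calcium via Fluo-8 no-wash fluorescent dye | Read-out: % inhibition of ATP-induced calcium mobilization | Benchmarks: Low control ATP plus DMSO, high control DMSO only | Replicates: Singlicate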
TAAR1 antag: antagonists of human TAAR1; Q96RJ0; CHO RD-HGA16 TAAR1, Fluo-8 calcium fluorescence, antagonist; inhibition, % at 3 µM; 360,000 tested, 1.5% active; AID 624466;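 active means inhibition above a per-plate cutoff, the mean inhibition of test compounds on that plate plus 3 SD, cut at about 49% in these data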
Target sequence (Q96RJ0 whole entry, looked up): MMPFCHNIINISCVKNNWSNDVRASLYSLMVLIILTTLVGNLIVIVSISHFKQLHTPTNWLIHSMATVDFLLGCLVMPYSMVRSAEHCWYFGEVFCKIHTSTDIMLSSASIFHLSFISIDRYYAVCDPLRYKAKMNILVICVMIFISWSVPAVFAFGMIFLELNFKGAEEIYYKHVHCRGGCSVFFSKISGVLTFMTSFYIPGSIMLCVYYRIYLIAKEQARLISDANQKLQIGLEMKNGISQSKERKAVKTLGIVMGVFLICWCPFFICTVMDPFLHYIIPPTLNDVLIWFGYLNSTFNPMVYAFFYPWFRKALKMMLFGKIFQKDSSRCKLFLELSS
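Test system: CHO RD-HGA16 cells bearing hTAAR1 | Reagent: β-PEA, EC80 | Compound dosing: 3 µM, single point | Schedule: Dye loading 75 min at 37 °C, then 30 min room temperature | Signal: Calcium fluorescence with Fluo-8 | Evaluation: Percent inhibition of PEA-evoked calcium signal, max/basal emission ratio | Control set: DMSO-only wells and EC80 β-PEA-stimulated wells | Repeats: Singlicate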
OX1R antag-2: antagonists of human orexin 1 receptor (OX1R); OX1R-expressing cells, FRET antagonist read-out; inhibition, % at 6.6 µM; 330,000 tested, 1.8% active; AID 485270; in the data active means inhibition mostly above about 38%, no sharp cut-off; inactive means mostly below about 40%
GPR7 antagonist: human neuropeptides B/W receptor 1 antagonism. 290,000 tested, 1.1% active. inhibition, % at 4.4 µM. AID 1861. GPR7-expressing cells, fluorescence antagonist assay. P48145; in the data active means inhibition above about 16%, passing the limit was not always enough;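 further: cells stimulated with the agonist NPW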
TAAR1 ag: agonists of human TAAR1; 360,000 tested, 0.99% active; AID 624467; CHO RD-HGA16 TAAR1, Fluo-8 calcium fluorescence; vehicle wells 0%, saturating PEA agonist 100%; activation, % at 3 µM;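 active means activation above the mean activation of all test compounds in the run plus 3 SD, cut at about 38% in these data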
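Test system: RD-HGA16 (CHO) cells co-expressing Gα16 and hTAAR1 | Doses: Single dose, 3 µM | Schedule: 17-24 h seeding, 75 min 37 °C dye, 30 min RT | Evaluation: % activation from peak over basal fluorescence ratio, DMSO-to-PEA scaled | Technique: Kinetic Fluo-8 calcium fluorescence | Benchmarks: Low control DMSO, high control PEA (EC100)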
TAAR1 ag confirm: human TAAR1 agonism, confirmed; 2,400 tested, 82% active; AID 651783; activation, % at 3 µM; CHO RD-HGA16 TAAR1, Fluo-8 calcium fluorescence; scaled: DMSO 0%, maximal phenethylamine 100%; shares compounds with TAAR1 ag;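 active means activation above a cutoff set at the run's mean compound activation plus 3 SD, cut at about 39% in these data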
Ga16 nonsel ag: counter-screen for TAAR1 agonists: nonselective agonists in parental cells | CHO-Ga16 parental, Fluo-8 calcium fluorescence; normalized to maximal ATP response, DMSO zero | shares compounds with TAAR1 ag | 2,400 tested, 50% active | activation, % at 3 µM;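 active means activation above the run cutoff, the mean activation over all tested wells plus 3 SD, cut at about 12% in these data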
TAAR1 desensitize: counter-screen for human TAAR1 agonists: agonists that desensitize TAAR1; shares compounds with TAAR1 ag; CHO RD-HGA16 hTAAR1, Fluo-8 calcium, beta-PEA response inhibition; inhibition, % at 3 µM; 2,400 tested, 46% active; AID 651951;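 active means inhibition above the run cutoff, the mean inhibition of all test compounds plus 3 SD, cut at about 49% in these data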;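 further: beta-PEA stimulus applied at its EC80; loss of beta-PEA calcium signal after compound pretreatment read as receptor desensitization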
Ga16 nonsel ant: counter-screen for TAAR1 agonists: nonselective Ga16 antagonists. AID 651952. shares compounds with TAAR1 ag. CHO-Ga16 ATP-induced calcium, Fluo-8 fluorescence. inhibition, % at 3 µM. 2,400 tested, 39% active;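 active means inhibition above the plate's mean compound inhibition plus 3 SD, computed per plate, cut at about 22% in these data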
Large screens that a line does not name were inactive (follow-up assays come after a bar, where shown).

CCCCCSc1cc(OC)c(CCN(C)C)cc1OC	none
O=[N+]([O-])c1ccc(NCc2ccccc2)c2nonc12	OX1R antag-1 108, CHO parental Ca 94, TAAR1 antag 107, GPR7 antagonist 34, TAAR1 ag 954 | TAAR1 ag confirm 496 | Ga16 nonsel ag 650 | TAAR1 desensitize 105 | Ga16 nonsel ant 103
O=C(C[N+]12CCC(CC1)C(O)C2)c1ccc(Br)cc1 (stereo not drawn)	none (no result: OX1R antag-1, CHO parental Ca, OX1R antag-2)
Cc1cccc(CCNCc2cc3cc(C)cc(C)c3[nH]c2=O)c1	TAAR1 antag 78, TAAR1 ag 108 | TAAR1 ag confirm 102 | Ga16 nonsel ag inactive | TAAR1 desensitize 90 | Ga16 nonsel ant inactive
CCCN(CCC)[C@@H]1CCc2cccc(O)c2C1	none (no result: GPR7 antagonist)
Cc1ccc2cc(CNCCc3ccccc3C)c(=O)[nH]c2c1	TAAR1 antag 81, TAAR1 ag 76 | TAAR1 ag confirm 83 | Ga16 nonsel ag inactive | TAAR1 desensitize 92 | Ga16 nonsel ant inactive
CCCCCc1nc2ccccc2c(=O)n1-c1ccccc1[N+](=O)[O-]	none
O=C(c1cc2cc(Br)ccc2[nH]1)N1CCC2(CC1)OCCO2	none
Cc1ccccc1CCNCc1ccc(Br)cc1	TAAR1 antag 50, TAAR1 ag 71 | TAAR1 ag confirm 93 | Ga16 nonsel ag 14 | TAAR1 desensitize 67 | Ga16 nonsel ant inactive
CCCCCc1nc2c(c(=O)c3ccccc3n2C)c(=O)n1C1CCCCCC1	TAAR1 antag 85, TAAR1 ag 125 | TAAR1 ag confirm 122 | Ga16 nonsel ag 96 | TAAR1 desensitize 93 | Ga16 nonsel ant 85
